Test results reported in PubChem BioAssay AID651936 (NMMLSC, 2012).

Tested on: AM2.2-beta2AR cells, FAP fluorogen binding after washes, flow cytometry
Test: reversibility of FAP fluorogen binding blockade, mechanism study for beta2AR internalization ligand project, AM2.2-beta2AR cells, powder sets 3 and 4 (AID 651936)
Method in brief: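 Material: AM2.2-beta2AR cell line | Medium: Serum-free RPMI, 1% FBS RPMI wash medium | Also added: TO1-2p at 150 nM final, added to cell aliquots | Incubation: 90 min compound exposure at 37 °C | Technique: Flow cytometry | Read-out: TO1-2p binding versus number of washes | Controls: DMSO-only treated cells as negative control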

## CN(CC(=O)N1CCN(c2ccccn2)CC1)S(=O)(=O)c1ccccc1
At 0.85 µM (top of the series)
  normalized fluorogen binding: 0.218

## Cc1ccc(S(=O)(=O)N2CCCCC2C(=O)N2CCN(c3ccc(C(F)(F)F)cn3)CC2)cc1 (configuration not stated)
At 100 µM (top of the series)
  normalized fluorogen binding: 0.154

## CN(CC(=O)N1CCN(c2ccccn2)CC1)S(=O)(=O)c1ccc(Br)cc1
At 0.2 µM (top of the series)
  normalized fluorogen binding: 0.145

## CCCCC(=O)Nc1ccc(S(=O)(=O)N2CCCCC2c2cccnc2)cc1 (configuration not stated)
At 0.3 µM (top of the series)
  normalized fluorogen binding: 0.181

## Cc1ccc(S(=O)(=O)N(C)CC(=O)N2CCN(c3ccccn3)CC2)cc1
At 0.8 µM (top of the series)
  normalized fluorogen binding: 0.124

## CC(=O)Nc1ccc(S(=O)(=O)N2CCCCC2c2cccnc2)cc1 (configuration not stated)
At 1.4 µM (top of the series)
  normalized fluorogen binding: 0.147
At 60 µM (top of the series)
  normalized fluorogen binding: 0.642

## O=C(Nc1ccc(S(=O)(=O)N2CCCCC2c2cccnc2)cc1)c1c(F)cccc1F (configuration not stated)
At 2 µM (top of the series)
  normalized fluorogen binding: 0.232

## CN(CC(=O)N1CCN(c2cccc(C(F)(F)F)c2)CC1)S(=O)(=O)c1ccc(F)cc1
At 60 µM (top of the series)
  normalized fluorogen binding: 0.233

## CN(CC(=O)N1CCN(c2ccccn2)CC1)S(=O)(=O)c1ccc(Cl)cc1
At 0.2 µM (top of the series)
  normalized fluorogen binding: 0.143

## CC(C)n1nnc2cc(S(=O)(=O)N(C)CC(=O)N3CCN(c4ccccn4)CC3)ccc21
At 60 µM (top of the series)
  normalized fluorogen binding: 0.257

## CCOC(=O)N1CCN(C(=O)CN(C)S(=O)(=O)c2ccc(Cl)cc2)CC1
At 10 µM (top of the series)
  normalized fluorogen binding: 0.122
